Test results taken from ChEMBL document CHEMBL1126765, “Analogues of capsaicin with agonist activity as novel analgesic agents; structure-activity studies. 1. The aromatic "A-region"” (J Med Chem, 1993).

Legend:
Rattus norvegicus = organism: Rattus norvegicus; test: In vitro effective concentration for [Ca2+] uptake and accumulation of [Ca2+] in neonatal rat cultured spinal sensory neurons; type: functional
Method in brief: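 Newborn rat DRG neurones dissociated with collagenase then 2.5 mg/mL trypsin at 37 °C, plated with 1 μg/mL NGF, 10^-4 M cytosine arabinoside for 48 h; used at 3-7 days. Cells washed in Ca-free HEPES BSS pH 7.4, then given compound plus 10 μCi/mL 45Ca2+ with 1% DMSO for 10 min at room temperature. SDS-extracted, scintillation counted. Sigmoidal fit; ≥6 replicates, ≥2 experiments; mean ± SEM.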

Mus musculus = test: In vivo analgesic activity, mouse tail flick latency in antinociceptive assay; type: functional
Method in brief: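 Female CD-1 mice, about 20 g, fasted overnight. Drug or vehicle given s.c. into the back of the neck, 10 per group. Tail flick latency to a focused light beam measured 1 h later at 3.5 cm from the tip, 30 s cutoff. % analgesia = (drug − vehicle latency)/(30 s − vehicle latency); ED50 = dose giving 50% analgesia. Mann-Whitney U or Dunnett's test.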

Cavia porcellus = organism: Cavia porcellus; test: In vitro contraction in guinea pig ileum equivalent to 50% capsaicin response; type: functional
Method in brief: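 Male Dunkin-Hartley guinea pig ileum segments in Tyrode's solution at 37 °C, gassed 95% O2/5% CO2, isometric recording, 1 h equilibration under 0.5 g tension. […] doses given at 1 h intervals with frequent washes. Contraction amplitude expressed as % of maximal capsaicin response; EC50 = concentration giving 50% of that response; mean ± SEM from at least four tissues.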

[1] = Acid dissociation constant was determined; type: ADME

Compound	EC50 (Rattus norvegicus) [µM]	ED50 (Mus musculus) [µmol/kg]	EC50 (Cavia porcellus) [µM]	pKa [1]
CCCCCCCCNC(=O)Cc1ccc(O)c(OC)c1	0.3	9.2	0.33	9.9
CCCCCCCCNC(=O)Cc1ccc(O)c(O)c1	0.41	50	0.33	9.2
CCCCCCCCC(=O)NCc1ccc(S)c(OC)c1	> 100	–	–	–
CCCCCCCCC(=O)NCc1cccc(OC)c1	> 100	–	–	–
COc1cc(CNC(=O)CCCC/C=C/C(C)C)ccc1O [CAPSAICIN]	0.3	15	0.26	–
CCCCCCCCNC(=O)Cc1cc(OC)c(O)c(OC)c1	> 100	–	–	–
CCCCCCCCC(=O)NCc1ccc(N)c(OC)c1	> 10	–	–	–
CCCCCCCCNC(=O)Cc1ccc2c(c1)OCO2	> 100	–	–	–
CCCCCCCCC(=O)NCc1cc[n+]([O-])cc1	> 100	–	–	–
CCCCCCCCNC(=O)Cc1ccc(O)c(NC(C)=O)c1	> 100	–	–	9.7
CCCCCCCCNC(=O)Cc1ccc2ncccc2c1	> 100	–	–	–
CCCCCCCCNC(=O)Cc1ccc(O)c(OCC)c1	4.34	> 50	4.96	10.4
CCCCCCCCNC(=O)Cc1ccc(O)c(OC)c1OC	> 100	–	–	–
CCCCCCCCC(=O)NCc1ccnc(OC)c1	31.5	–	–	–
CCCCCCCCC(=O)NCc1ccc2[nH]ccc2c1	> 100	–	–	–
CCCCCCCCC(=O)NCc1cc(OC)c(O)cc1OC	> 100	–	–	–
CCCCCCCCNC(=O)Cc1ccc(O)cc1	6.5	> 50	2.75	10.2
CCCCCCCCC(=O)NCc1ccc2c(c1)OCO2	> 100	–	–	–
CCCCCCCCNC(=O)Cc1ccc(O)c2c1OCCO2	> 100	–	–	–
CCCCCCCCC(=O)NCc1ccncc1	28	–	–	–
CCCCCCCCC(=O)NCc1cc(O)cc(OC)c1	> 100	–	–	–

Compound	EC50 (Rattus norvegicus) [µM]	ED50 (Mus musculus) [µmol/kg]	EC50 (Cavia porcellus) [µM]	pKa [1]
CCCCCCCCNC(=O)Cc1ccc(OC)c(C)c1	> 100	–	–	–
CCCCCCCCC(=O)NCc1cccnc1	> 100	–	–	–
CCCCCCCCC(=O)NCc1ccc(C(=O)O)cc1	> 100	–	–	–
CCCCCCCCC(=O)NCc1ccc(O)cc1OC	> 100	–	–	–
CCCCCCCCC(=O)NCc1ccc(O)c(OC)c1 [NONIVAMIDE]	0.55	5	0.4	–
CCCCCCCCNC(=O)Cc1ccc(O)c(Cl)c1	0.26	> 50	0.68	9
CCCCCCCCC(=O)NCc1ccc([N+](=O)[O-])c(OC)c1	7.91	–	–	–
CCCCCCCCC(=O)NCc1cc(OC)c(OC)c(OC)c1	> 100	–	–	–
CCCCCCCCNC(=O)Cc1ccc(OC)c(O)c1	1.82	–	–	–
CCCCCCCCC(=O)NCc1ccc(O)c(O)c1O	7.64	–	–	–
CCCCCCCCC(=O)NCc1ccccc1 [NONANOIC ACID BENZYLAMIDE]	> 100	–	–	–
CCCCCCCCC(=O)NCc1ccc(OC)c(OC)c1	6.41	> 50	1.15	–
CCCCCCCCC(=O)NCc1ccccc1OC	> 100	–	–	–
CCCCCCCCNC(=O)Cc1cccc(OC)c1	> 100	–	–	–
CCCCCCCCNC(=O)Cc1ccc(O)c(N)c1	> 100	–	–	10
CCCCCCCCNC(=O)Cc1ccc(O)c(C)c1	> 100	–	–	10.6
CCCCCCCCC(=O)NCc1ccc(O)c(O)c1	0.63	20	0.22	–
CCCCCCCCC(=O)NCc1cc(=O)c(O)co1	> 100	–	–	–
CCCCCCCCC(=O)NCc1ccc(OC)cc1	> 100	> 50	22.2	–
CCCCCCCCNC(=O)Cc1ccc(O)c([N+](=O)[O-])c1	1.04	> 50	2.78	7.7
CCCCCCCCC(=O)NCc1cccc(O)c1	> 100	–	–	–
